According to the RNAGym collection of RNA variant scans (doi:10.1101/gad.245936.114):
Fewer inactive variants are shown than the library holds.

B1: tRNA (parent)
chain: CUCUCGGUAGCCAAGUUGGUUUAAGGCGCAAGACUUUAAUUUAUCACUACGAAAUCUUGAGAUCGGGCGUUCGACUCGCCCCCGGGAGAUUUUUUCCUCGAGCAA

Variants of: B1
Assay: nonsense suppression (GFP-seq) (ratio to wild type); higher = more function; SUP4oc tRNA, yeast GFP reporter sort-seq
Outline: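 Raffinose/galactose medium with 80 mg/L adenine was used to grow yeast carrying genome-integrated tRNA variants (~3% random-mutation library), RFP, and a galactose-driven GFP ochre reporter. Cells went into GFP/RFP bins, which were Illumina-sequenced, and variants with ≥100 reads and ≥30 cells were scored. Nonsense suppression (GFPSEQ) is the per-bin median GFP/RFP weighted by estimated cell share and expressed relative to the unmutated parent tRNA.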

| Variant | nonsense suppression |
| --- | --- |
| U8A G26C A31U U55A U71A | ≤ 0.026 |
| A9C C12U | 0.186 |
| A9C C68U G78C | 0.0334 |
| G7C C29G A30G G61U U70C G85C | ≤ 0.026 |
| U8C G84U | ≤ 0.026 |
| G7A U76C G88U | ≤ 0.026 |
| U8C A9U C34G C68U | ≤ 0.026 |
| G7A U55A | ≤ 0.026 |
| U8C A14C C34U | ≤ 0.026 |
| U8C C12A C68A C72U | ≤ 0.026 |
| G7C A31C G32C | ≤ 0.026 |
| U8C C81G | ≤ 0.026 |
| U8C A54C | 0.0833 |
| U8A A23G C80G G84C | ≤ 0.026 |
| G7C C29G | ≤ 0.026 |
| A9C | 1.05 |
| U8C U63A | 0.0619 |
| G7A G86U | ≤ 0.026 |
| U8G A9U C11A G26U | ≤ 0.026 |
| U8C U35G U71A | ≤ 0.026 |
| G7A G10U U20A U35G U57G U63C | ≤ 0.026 |
| U8G A60G | ≤ 0.026 |
| G7A G18U | ≤ 0.026 |
| G7A A13U U58G G86C | ≤ 0.026 |

| Variant | nonsense suppression |
| --- | --- |
| G7A U20G | ≤ 0.026 |
| U8C U20A | 0.0281 |
| U8G G15C | ≤ 0.026 |
| G7U A54U U63C G88U | ≤ 0.026 |
| G7U U21A G78A C79A | ≤ 0.026 |
| U8G G67C G85C | ≤ 0.026 |
| U8G G25U A54U U70G G73C | ≤ 0.026 |
| G7C U55C | 0.0823 |
| G7U C79A G85U G86U G88U | ≤ 0.026 |
| U8C A24U U71C | ≤ 0.026 |
| G7U G19U | ≤ 0.026 |
| G7A U70A A89C | ≤ 0.026 |
| G7C U35G | ≤ 0.026 |
| G7C U22C G26A | ≤ 0.026 |
| U8C U70G A74C G84C | 0.0541 |
| U8G U17G G69U C80G | ≤ 0.026 |
| A9C A60C | 0.0924 |
| A9C A60U | 0.575 |
| G7C G10A C68G | ≤ 0.026 |
| U8C A9U A54U | ≤ 0.026 |
| U8A A13G | ≤ 0.026 |
| G7A G61A | ≤ 0.026 |
| G7C A9U | 0.0428 |
| G7A U17C A24G G32U U71C A87U | ≤ 0.026 |

| Variant | nonsense suppression |
| --- | --- |
| G7A G28U C34A | ≤ 0.026 |
| A9C C29U | 0.751 |
| U8A G61A C72G C81G | ≤ 0.026 |
| A9C A23G | 0.0661 |
| U8C U16A A30C A54C | ≤ 0.026 |
| G7C A33U G73A | ≤ 0.026 |
| G7C U76C | ≤ 0.026 |
| A9C A30U | 0.0886 |
| A9C A30G | 0.171 |
| U8G G73C | ≤ 0.026 |
| G7C C12A U71G U76C G88A | ≤ 0.026 |
| U8A U16G | 0.0647 |
| G7A U20C C82A G86A G88A A89C | ≤ 0.026 |
| A9C A31G | 0.857 |
| G7U A9C U16C U57C | ≤ 0.026 |
| G7C A14C G61U A74U A87G | ≤ 0.026 |
| G7C A14G U22A A24U G85C | ≤ 0.026 |
| G7U C82A | 1.02 |
| A9C A13C | 1.15 |
| A9C A13G | 0.0462 |
| G7A G26U | ≤ 0.026 |
| U8A G25C U70A | ≤ 0.026 |
| A9C A13U A60U | 1.16 |
| G7U G65A U76A | ≤ 0.026 |

| Variant | nonsense suppression |
| --- | --- |
| U8A U57C A74C G78U G85U A87U | ≤ 0.026 |
| U8A A14U U20A A74C | ≤ 0.026 |
| G7C C11G C79A | ≤ 0.026 |
| A9C A31G C68G G86A | ≤ 0.026 |
| G7C U21G | 0.0521 |
| G7A A9C A54G | ≤ 0.026 |
| U8A G67C U71G | ≤ 0.026 |
| G7U A87U | ≤ 0.026 |
| G7A C34U | ≤ 0.026 |
| U8A U57C | ≤ 0.026 |
| G7C G19C G66U G69C | ≤ 0.026 |
| G7U G85U | ≤ 0.026 |
| G7U A13G U17A | ≤ 0.026 |
| U8A A54U U76C A87C | ≤ 0.026 |
| G7A A24U C75U G78C | ≤ 0.026 |
| U8A G10A G65A G85U | ≤ 0.026 |
| G7A U20G C34U A62C | ≤ 0.026 |
| U8G G26A C56U C64G G66U G78U A89U | ≤ 0.026 |
| G7C U57A | ≤ 0.026 |
| G7U U21G A23U C79G | ≤ 0.026 |
| G7U A54C | 0.0394 |
| G7U A9U A31U | ≤ 0.026 |
| A9C A13G U55A G73U | ≤ 0.026 |
| G7A C81G | ≤ 0.026 |

| Variant | nonsense suppression |
| --- | --- |
| G7U A30G | ≤ 0.026 |
| G6U U70C | ≤ 0.026 |
| U8A A9G | 0.0277 |
| A9C A87G | 0.649 |
| U8C U21G | 0.0903 |
| U8C U21A | ≤ 0.026 |
| G7A C11U U35A A54C C64U C83G | ≤ 0.026 |
| G7U G28U U71G C72A G86U | ≤ 0.026 |
| U8C G85U | 0.0537 |
| G7U U55C C68U A89C | ≤ 0.026 |
| G7A A23C C56G | ≤ 0.026 |
| A9C A54U | 1.21 |
| G6U U76G | ≤ 0.026 |
| U8A U57C G85U | ≤ 0.026 |
| U8C G65A C72U | ≤ 0.026 |
| U8A G32A | ≤ 0.026 |
| U8A A24C C79G | ≤ 0.026 |
| G7C A60U G61A C82G | 0.0263 |
| G7C G73U | ≤ 0.026 |
| G7A U20G C34U U57C C64A C79U G88C | ≤ 0.026 |
| U8A U55G C81G | ≤ 0.026 |
| G7U G32A A33C C83A A89G | ≤ 0.026 |
| U8A G19C A60G | ≤ 0.026 |
| U8C A31C A54U G85A G88A | ≤ 0.026 |

| Variant | nonsense suppression |
| --- | --- |
| U8G A13C G28C C64U U70A C72U G84U | ≤ 0.026 |
| U8G G18C G59A | ≤ 0.026 |
| G7U C56U | ≤ 0.026 |
| U8A U57G C82A | ≤ 0.026 |
| U8A G25C | ≤ 0.026 |
| U8A G25A | ≤ 0.026 |
| G7A U35G G59A | ≤ 0.026 |
| G7A G26U C29A | ≤ 0.026 |
| A9C C68U | 0.765 |
| G7A A60G | 0.053 |
| U8C C80G | ≤ 0.026 |
| A9C C11A C75A | ≤ 0.026 |
| U8A C27G A54G C79U | ≤ 0.026 |
| G7A G59A U71G G73A G84A G85U | ≤ 0.026 |
| G7A A24C | 0.123 |
| U8A A30G A33G | ≤ 0.026 |
| U8G U57C | ≤ 0.026 |
| U8G C29G G84A | ≤ 0.026 |
| G7U C27U U35A A74C | ≤ 0.026 |
| U8G C27U | ≤ 0.026 |
| U8A A14G | 0.18 |
| U8A A30G | 0.0404 |
| U8A A30U | 0.0393 |
| U8C A31G | 0.0327 |

| Variant | nonsense suppression |
| --- | --- |
| G7A G25U | ≤ 0.026 |
| A9C C34U U58G G78C | ≤ 0.026 |
| A9C C12U A23C A87U | ≤ 0.026 |
| A9C C34G | ≤ 0.026 |
| U8C A54G G59C A62G G84A | ≤ 0.026 |
| U8C G28C | 0.0327 |
| U8A A9G U58A C72G C79A | ≤ 0.026 |
| U8A A60C G73U A87C | ≤ 0.026 |
| U8G C56U | ≤ 0.026 |
| G7A A54C G67U | ≤ 0.026 |
| G7U U22A | ≤ 0.026 |
| U8A G85U | 0.071 |
| G7A A30U | 0.0309 |
| G7U U8C | ≤ 0.026 |
| U8G G88A | 0.228 |
| G7U C11U C56G | ≤ 0.026 |
| U8G A13G G61C C68G C82G | ≤ 0.026 |
| U8A A13U G19A A62G G67A U71C | ≤ 0.026 |
| G7U U58G C80G | ≤ 0.026 |
| U8C G18U U22A U35G U71A C80G | ≤ 0.026 |
| G7A U16G G26C U71G | ≤ 0.026 |
| G7C U35G A62C | ≤ 0.026 |
| G7U G32A A60C A74G | ≤ 0.026 |
